Columns and labels:
MCF7 = test: Growth inhibition of human MCF7 cells assessed as cell growth at 10^-7 M incubated for 48 hrs by sulforhodamine B assay; assay type: functional; conditions: MCF7, 48 h, read-out: Activity
[1] = Growth inhibition of human SNB75 cells assessed as cell growth at 10^-6 M incubated for 48 hrs by sulforhodamine B assay; assay type: functional; conditions: SNB-75, 48 h, read-out: Activity
Malme-3M = test: Growth inhibition of human MALME-3M cells incubated for 48 hrs by sulforhodamine B assay; assay type: functional
Procedure, shortened: (§1)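 Cells were plated at 5,000–40,000 per well according to doubling time and preincubated 24 h at 37 °C in 5% CO2; time-zero plates were then TCA-fixed. Five concentrations (10-fold or ½-log dilutions, DMSO stock) were incubated 48 h. Cells were TCA-fixed, stained with 0.4% SRB and read at 515 nm. GI50 was taken where [(Ti−Tz)/(C−Tz)]×100 = 50.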

[2] = Growth inhibition of human HCC2998 cells assessed as cell growth at 10^-8 M incubated for 48 hrs by sulforhodamine B assay; assay type: functional; conditions: HCC 2998, 48 h, read-out: Activity
Procedure, shortened: (§2)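 Cells seeded at 5,000–40,000/well according to doubling time and preincubated 24 h at 37 °C, 5% CO2. Time-zero plates were TCA-fixed. DMSO concentrate was diluted in medium with 50 µg/ml gentamicin to give five concentrations (10-fold or ½ log steps), then exposed 48 h. Cells were TCA-fixed, stained with 0.4% SRB and read at 515 nm. Percent growth was taken against time-zero and control; GI50, TGI and LC50 derived.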

[3] = Growth inhibition of human DU145 cells assessed as cell growth at 10^-7 M incubated for 48 hrs by sulforhodamine B assay; assay type: functional; conditions: DU-145, 48 h, read-out: Activity; procedure, shortened: as §2
[4] = Growth inhibition of human BT549 cells assessed as cell growth at 10 uM incubated for 48 hrs by sulforhodamine B assay; assay type: functional; conditions: BT-549, 48 h, read-out: Activity
Procedure, shortened: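 One-dose screen at 10 µM final. Cells are plated at 5,000–40,000 per well according to doubling time and preincubated 24 h at 37 °C, 5% CO₂. Compound (DMSO stock diluted in medium with 50 µg/ml gentamicin) is then added for 48 h. Growth percent is read by sulforhodamine B staining, absorbance at 515 nm.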

MDA-MB-231 = test: Growth inhibition of human MDA-MB-231 cells assessed as cell growth at 10 uM incubated for 48 hrs by sulforhodamine B assay; assay type: functional; conditions: MDA-MB-231, 48 h, read-out: Activity
SR [5] = test: Growth inhibition of human SR cells assessed as cell growth at 10^-5 M incubated for 48 hrs by sulforhodamine B assay; assay type: functional; conditions: read-out: Activity
[6] = Growth inhibition of human SF268 cells assessed as cell growth at 10^-7 M incubated for 48 hrs by sulforhodamine B assay; assay type: functional; conditions: SF-268, 48 h, read-out: Activity
K562 = test: Growth inhibition of human K562 cells assessed as cell growth at 10^-5 M incubated for 48 hrs by sulforhodamine B assay; assay type: functional; conditions: K562, 48 h, read-out: Activity
[7] = Growth inhibition of human SKOV3 cells assessed as cell growth at 10^-5 M incubated for 48 hrs by sulforhodamine B assay; assay type: functional; conditions: SK-OV-3, 48 h, read-out: Activity
NCI/ADR-RES = test: Growth inhibition of human NCI/ADR-RES cells assessed as cell growth at 10^-4 M incubated for 48 hrs by sulforhodamine B assay; assay type: functional; conditions: read-out: Activity
NCI-H322M = test: Growth inhibition of human NCI-H322M cells incubated for 48 hrs by sulforhodamine B assay; assay type: functional; procedure, shortened: as §1
[8] = Growth inhibition of human RXF393 cells assessed as cell growth at 10^-7 M incubated for 48 hrs by sulforhodamine B assay; assay type: functional; conditions: RXF 393, 48 h, read-out: Activity
SK-MEL-5 = test: Growth inhibition of human SK-MEL-5 cells incubated for 48 hrs by sulforhodamine B assay; assay type: functional; conditions: SK-MEL-5, 48 h; procedure, shortened: as §1
[9] = Growth inhibition of human HCT15 cells assessed as cell growth at 10 uM incubated for 48 hrs by sulforhodamine B assay; assay type: functional; conditions: HCT-15, 48 h, read-out: Activity
Procedure, shortened: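 Primary screen at one dose (10 µM) across 60 human cancer cell lines. Readout was growth percent relative to untreated control and time-zero.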

[10] = Growth inhibition of human OVCAR3 cells assessed as cell growth at 10^-7 M incubated for 48 hrs by sulforhodamine B assay; assay type: functional; conditions: OVCAR-3, 48 h, read-out: Activity
SK-MEL-2 = test: Growth inhibition of human SK-MEL-2 cells incubated for 48 hrs by sulforhodamine B assay; assay type: functional; conditions: SK-MEL-2, 48 h; procedure, shortened: as §1
SK-MEL-28 = test: Growth inhibition of human SK-MEL-28 cells assessed as cell growth at 10 uM incubated for 48 hrs by sulforhodamine B assay; assay type: functional; conditions: SK-MEL-28, 48 h, read-out: Activity
CCRF-CEM = test: Growth inhibition of human CCRF-CEM cells assessed as cell growth at 10^-4 M incubated for 48 hrs by sulforhodamine B assay; assay type: functional; conditions: read-out: Activity
Procedure, shortened: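 Leukemia line in the five-dose format: five concentrations from 10-fold or ½-log serial dilutions. Plated at 5,000–40,000 cells per well, preincubated 24 h, then compound added for 48 h at 37 °C, 5% CO₂. Sulforhodamine B absorbance read at 515 nm. Growth is computed against time-zero (Tz) and control (C) readings; GI₅₀ is where [(Ti−Tz)/(C−Tz)]×100 = 50.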

[11] = Growth inhibition of human TK10 cells assessed as cell growth at 10^-5 M incubated for 48 hrs by sulforhodamine B assay; assay type: functional; conditions: TK-10, 48 h, read-out: Activity
SR [12] = test: Growth inhibition of human SR cells incubated for 48 hrs by sulforhodamine B assay; assay type: functional; procedure, shortened: as §1
Albumin = Albumin (Bos taurus, UniProt P02769); test: Binding affinity to bovine serum albumin assessed as enhancement in emission spectra up to 20 uM by fluorescence spectroscopic analysis relative to control; assay type: ADME; conditions: cattle, isolated protein
Sequence of Albumin (P02769 whole entry): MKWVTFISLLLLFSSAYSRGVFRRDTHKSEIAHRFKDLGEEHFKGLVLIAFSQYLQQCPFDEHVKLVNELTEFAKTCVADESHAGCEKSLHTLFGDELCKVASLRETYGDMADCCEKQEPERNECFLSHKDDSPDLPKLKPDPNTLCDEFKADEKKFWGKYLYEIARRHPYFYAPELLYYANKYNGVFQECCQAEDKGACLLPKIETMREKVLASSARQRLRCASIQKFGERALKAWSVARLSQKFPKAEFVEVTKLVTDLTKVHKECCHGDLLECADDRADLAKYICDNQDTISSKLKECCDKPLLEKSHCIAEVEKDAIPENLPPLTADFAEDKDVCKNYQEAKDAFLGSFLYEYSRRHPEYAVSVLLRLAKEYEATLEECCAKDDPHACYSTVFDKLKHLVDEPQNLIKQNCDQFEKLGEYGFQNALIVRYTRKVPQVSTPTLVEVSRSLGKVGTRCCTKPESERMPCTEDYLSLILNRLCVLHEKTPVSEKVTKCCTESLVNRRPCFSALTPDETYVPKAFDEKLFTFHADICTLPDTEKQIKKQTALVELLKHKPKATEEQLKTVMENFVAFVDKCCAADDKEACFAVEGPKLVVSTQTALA
Procedure, shortened: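 Fluorescence titration of 10 µM BSA in 0.1 M phosphate buffer pH 7.4 with compound at 0–20 µM, diluted from DMSO stocks. Excitation 280 nm, slit 10 nm, 1 cm quartz cell, 300 K. Changes in the 350 nm Trp emission, new bands near 370–373 nm and isoemissive points are read against BSA alone.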

[13] = read-out: LC50 (the source's name)
[14] = read-out: pLC50 (the source's name) (converted)

c1ccc(-c2nc(Nc3ccc(-c4nc5ccccc5[nH]4)cc3)nc(N3CCOCC3)n2)cc1
growth at 0.1 µM (MCF7): 92%
growth at 1 µM [1]: 88%
GI50 (Malme-3M; read-out: GI50): 2 µM
CC50 (Malme-3M; [13]): 7.42 µM
TGI (Malme-3M; read-out: TGI): 3.85 µM
GI50 (Malme-3M; read-out: pGI50 (converted)): 2 µM
CC50 (Malme-3M; [14]): 7.41 µM
TGI (Malme-3M; read-out: pTGI (converted)): 3.89 µM
growth at 0.01 µM [2]: 100%
growth at 0.1 µM [3]: 95%
growth at 10 µM [4]: 33.6%
growth at 10 µM (MDA-MB-231): -63.3%
growth at 10 µM (SR [5]): -26%
growth at 0.1 µM [6]: 92%
growth at 10 µM (K562): -54%
growth at 10 µM [7]: -62%
growth at 100 µM (NCI/ADR-RES): -33%
GI50 (NCI-H322M; read-out: GI50): 1.65 µM
CC50 (NCI-H322M; [13]): 6.67 µM
TGI (NCI-H322M; read-out: TGI): 3.31 µM
GI50 (NCI-H322M; read-out: pGI50 (converted)): 1.66 µM
CC50 (NCI-H322M; [14]): 6.61 µM
TGI (NCI-H322M; read-out: pTGI (converted)): 3.31 µM
growth at 0.1 µM [8]: 96%
GI50 (SK-MEL-5; read-out: GI50): 1.69 µM
CC50 (SK-MEL-5; [13]): 5.9 µM
TGI (SK-MEL-5; read-out: TGI): 3.15 µM
GI50 (SK-MEL-5; read-out: pGI50 (converted)): 1.7 µM
CC50 (SK-MEL-5; [14]): 5.89 µM
TGI (SK-MEL-5; read-out: pTGI (converted)): 3.16 µM
growth at 10 µM [9]: -68.9%
growth at 0.1 µM [10]: 98%
GI50 (SK-MEL-2; read-out: GI50): 1.97 µM
CC50 (SK-MEL-2; [13]): 6.55 µM
TGI (SK-MEL-2; read-out: TGI): 3.59 µM
GI50 (SK-MEL-2; read-out: pGI50 (converted)): 1.95 µM
CC50 (SK-MEL-2; [14]): 6.61 µM
TGI (SK-MEL-2; read-out: pTGI (converted)): 3.63 µM
growth at 10 µM (SK-MEL-28): -82.8%
growth at 100 µM (CCRF-CEM): -36%
growth at 10 µM [11]: -87%
GI50 (SR [12]; read-out: GI50): 0.125 µM
CC50 (SR [12]; [13]): > 100 µM
TGI (SR [12]; read-out: TGI): 0.555 µM
GI50 (SR [12]; read-out: pGI50 (converted)): 0.126 µM
CC50 (SR [12]; [14]): > 100 µM
TGI (SR [12]; read-out: pTGI (converted)): 0.55 µM
Activity (Albumin): 22.78%

Source: ChEMBL document CHEMBL3808334, “Synthesis and in vitro evaluation of novel triazine analogues as anticancer agents and their interaction studies with bovine serum albumin” (Eur J Med Chem, 2016)
